Compound activity from PubChem.
HCV core dimer = HCV core protein dimerization inhibition | TR-FRET GST/Flag-core106 dimerization, 1536-well | inhibition, % at 5 µM | 300,000 compounds, 0.33% hits;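 active = inhibition above the mean of all tested compounds plus 3 SD, set per screening campaign, cut at about 45% in these data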
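System: GST/Flag-tagged HCV core106 proteins. Incubation: compound-protein-antibody incubation 4 h at 22.5 °C. Technique: HTRF with 340 nm excitation, 617/671 nm emission. Medium: KF-containing HEPES buffer, pH 7.45, DTT, CHAPS, BSA. Read-out: inhibition (%) from 671 over 617 nm ratio. Also added: Eu(K)-anti-GST 90 ng/mL plus XL665-anti-Flag 1 µg/mL.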
rCAG RNA binder = molecules binding r(CAG) RNA repeats | r(CAG) RNA repeat, TO-PRO-1 dye displacement fluorescence | inhibition, % at 3 µM | 370,000 compounds, 1.3% hits | AID 651821;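 active = inhibition above the plate cutoff, the mean of all test compounds on that plate plus 3 SD, cut at about 35% in these data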;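 also: 0% = DMSO alone and 100% = 100 µM mitoxantrone as full dye displacement; higher means more dye released from RNA so lower well fluorescence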
ABHD5-PLIN5 inh = inhibitors of human ABHD5-perilipin-5 interaction; Q00G26+Q8WTS1; Split G. princeps luciferase complementation, luminescence, 4 h; inhibition, % at 4 µM; 360,000 compounds, 0.78% hits; AID 602281;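 active = inhibition above the mean inhibition across every tested compound plus 3 SD, cut at about 22% in these data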;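 also: 0% = DMSO only wells and the 100% control is not disclosed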
Target sequence (Q00G26 whole entry, looked up): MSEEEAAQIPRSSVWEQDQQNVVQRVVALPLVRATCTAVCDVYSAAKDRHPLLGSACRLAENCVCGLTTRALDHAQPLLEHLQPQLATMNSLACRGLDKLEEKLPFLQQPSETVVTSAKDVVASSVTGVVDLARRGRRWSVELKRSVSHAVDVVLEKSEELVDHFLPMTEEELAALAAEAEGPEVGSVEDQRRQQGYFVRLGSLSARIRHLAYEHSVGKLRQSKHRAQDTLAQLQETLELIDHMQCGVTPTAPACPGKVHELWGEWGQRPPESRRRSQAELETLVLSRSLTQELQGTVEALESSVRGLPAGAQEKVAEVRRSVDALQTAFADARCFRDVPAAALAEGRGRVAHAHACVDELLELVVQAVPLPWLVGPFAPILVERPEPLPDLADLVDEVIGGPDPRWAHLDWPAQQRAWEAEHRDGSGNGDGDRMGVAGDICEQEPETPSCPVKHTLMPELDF
Target sequence (Q8WTS1 whole entry, looked up): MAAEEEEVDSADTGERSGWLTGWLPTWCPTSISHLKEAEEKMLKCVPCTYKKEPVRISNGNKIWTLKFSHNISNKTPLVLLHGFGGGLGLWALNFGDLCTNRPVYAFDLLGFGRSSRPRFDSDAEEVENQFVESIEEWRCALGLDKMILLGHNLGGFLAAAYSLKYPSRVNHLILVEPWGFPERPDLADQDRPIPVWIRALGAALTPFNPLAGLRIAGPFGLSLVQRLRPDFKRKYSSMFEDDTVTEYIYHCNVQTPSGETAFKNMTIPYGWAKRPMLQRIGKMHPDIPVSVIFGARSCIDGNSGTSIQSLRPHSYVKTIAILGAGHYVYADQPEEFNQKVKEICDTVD
NadD block = NadD (S. aureus) enzyme inhibition | inhibition, % at 20 µM | purified NadD enzyme, colorimetric absorbance read-out | AID 602399 | 360,000 compounds, 0.78% hits; in the data active = inhibition above about 26%
ABHD5 PLIN5 conf = ABHD5-PLIN5 interaction inhibition, confirmed; shares compounds with ABHD5-PLIN5 inh; biochemical ABHD5-PLIN5 interaction, luminescence; inhibition, % at 4 µM; 2,200 compounds, 67% hits; in the data active = inhibition above about 23%;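 also: 0% = DMSO vehicle wells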
HNF4 split-luc = counter-screen for ABHD5-PLIN5 inhibitors: HNF4 split-luciferase; inhibition, % at 4 µM; 2,200 compounds, 77% hits; shares compounds with ABHD5-PLIN5 inh; HNF4 dimerization, luminescence, biochemical;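 active = mean inhibition across replicate wells exceeding the computed hit threshold, cut at about 13% in these data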;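 also: light from luciferase halves that rejoin when HNF4 fusion proteins dimerize; 0% = DMSO only wells and the 100% control is not given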
* hit, by the source's call; / = no result shown. Hits are enriched below; roughly 2.6% of the tested compounds scored in any of these assays.

SMILES | HCV core dimer | rCAG RNA binder | ABHD5-PLIN5 inh | NadD block | ABHD5 PLIN5 conf | HNF4 split-luc
CN(C)CCCN(C(=O)c1sc2ccccc2c1Cl)c1nc2ccc(F)cc2s1 | -3.0 | 2.9 | 25.0* | 4.4 | 19.4 | 4.0
C=CCN(CC=C)Cc1cc(=O)oc2ccc3ccccc3c12 | / | 5.9 | -0.2 | -0.6 | / | /
COc1ccc([C@H]2CC(=O)C=C(/C=C/Cc3ccccc3)C2)cc1 | / | 14.6 | 25.7* | -1.1 | 37.6* | 32.4*
COC(=O)c1ccc2c(c1)C(C)(C)C(/C=C/c1ccc(OC)c(OC)c1OC)=[N+]2C | 5.7 | 0.8 | 47.0* | 19.3 | 101.3* | 101.1*
O=[N+]([O-])c1c(Nc2ccccc2O)ccc2nonc12 | -7.0 | 0.7 | 2.3 | 3.4 | / | /
O=C(NC1CCCCC1)C(c1ccc(-c2ccccc2)cc1)n1c(=O)c(-c2ccco2)nc2ccccc21 (centres undefined) | / | 31.4 | 79.0* | / | 70.9* | 2.4
COc1ccc(/C=C/C(=O)c2ccc(NC3=NCCCS3)cc2)cc1OC | 4.1 | 8.1 | 36.1* | 2.6 | 46.7* | 39.9*
Cc1nc2nc(C)n(CCN3CCOCC3)c(=O)c2c(-c2cccc([N+](=O)[O-])c2)c1C(=O)CCCCCCCCCCN1CCC(c2ccccc2)(c2ccccc2)CC1 | / | 10.4 | 41.6* | 10.4 | 13.2 | -1.5
O=C(O)c1cc([N+](=O)[O-])c(Sc2nc3ccccc3[nH]2)c([N+](=O)[O-])c1 | 9.0 | 2.3 | 34.9* | 4.0 | 52.8* | 54.2*
CCN(CC)C(=O)[C@H]1C[C@H](CC(=O)NCCc2ccccn2)C(=O)N2CCc3c([nH]c4cc(-c5ccco5)ccc34)[C@]12C | / | 7.9 | 24.0* | -5.2 | 1.0 | 6.2
CCC(=O)Nc1cccc(C(=O)/C=C/c2ccc(F)cc2)c1 | 1.0 | -1.4 | 46.2* | -6.3 | 91.6* | 84.8*
Nc1c(C(=O)Nc2ccccc2)sc2nc3c(c(-c4ccco4)c12)CCC3 | 14.8 | 11.4 | 5.0 | 27.3 | / | /
Cc1ccc(NC(=O)/C(=C/C=C/c2ccccc2)NC(=O)c2ccccc2)cc1 | 11.9 | 9.6 | -1.9 | 11.2 | / | /
COC1=C(OC)C(=O)C(Sc2ccc3ccccc3c2)=CC1=O | / | 5.8 | 81.0* | 14.9 | 72.1* | 103.8*
O=C(NC1CCCCC1)C(c1cccc2ccccc12)n1c(=O)c(-c2cc3ccccc3[nH]2)nc2ccccc21 (centres undefined) | / | 18.2 | -1.5 | / | / | /
CC(=O)Nc1cccc(-c2cc(NC(C)=O)c3ncc(-c4ccc(C(C)=O)cc4)n3c2)c1 | / | 12.6 | -4.8 | -7.1 | / | /
COc1cc(CNCCN2CCOCC2)ccc1OCc1ccc(Cl)cc1Cl | -5.2 | -3.0 | 23.5* | -9.5 | 11.8 | 13.0*
C[C@H]1CN([C@@H](C)CO)C(=O)c2cccc(NC(=O)Nc3ccc(C(F)(F)F)cc3)c2O[C@H]1CN(C)C | / | -5.8 | 28.3* | -7.4 | 13.0 | 3.1
COc1ccc(C=C(C(C)=O)C(=O)c2ccccc2)cc1 | / | 1.3 | 39.8* | -3.8 | 51.6* | 42.8*
NC(=O)c1c(NC(=O)Cn2nc(C(=O)O)c3ccccc3c2=O)sc2c1CCC2 | 3.9 | 8.4 | 4.8 | 0.9 | / | /
COc1ccc(-c2cc(C(F)(F)F)nc(S(C)(=O)=O)n2)cc1 | 11.1 | 4.5 | 48.4* | -4.3 | 67.2* | 91.1*
CCOc1cc(/C=N/NC(N)=O)ccc1OC(=O)c1ccc(C)cc1 | -1.4 | / | / | / | / | /
C=CCN1C=C(C(=O)OCC)C(=O)CC1 | / | 0.4 | / | / | / | /
Cc1ccc(Cn2c(=S)[nH]c3ccc(N4CCOCC4)cc3c2=O)o1 | 11.8 | 17.4 | 30.6* | 18.1 | 42.7* | 90.6*
O=C(/C=C\c1cccs1)c1c(O)ccc2ccc(=O)oc12 | 5.5 | 3.6 | 24.6* | -2.0 | 33.7* | 37.4*
C=CCCC1CN(Cc2ccc(OC)cc2)S(=O)(=O)c2c(cccc2Sc2ccc(OC)c(OC)c2)O1 (centres undefined) | / | 11.8 | / | / | / | /
CC(=O)Nc1ccc(S(=O)(=O)N2c3ccc(F)cc3CCC2C)cc1 (centres undefined) | 2.4 | 3.5 | 27.0* | -6.2 | 45.9* | 5.5
CS(=O)(=O)c1nc(-c2ccc(F)cc2)cc(C(F)(F)F)n1 | / | -5.0 | 51.3* | -1.7 | 63.4* | 98.8*
C#CCN(C[C@@H]1[C@@H](OC(=O)Nc2cccs2)[C@@H](OC(=O)Nc2cccs2)Cn2c(=O)ccc(=O)n21)S(=O)(=O)c1ccc(C)cc1 | / | 20.2 | 61.2* | 20.5 | 86.9* | 50.4*
COc1ccc(CNS(=O)(=O)/C=C/c2ccc(F)cc2CNC(=O)OC(C)(C)C)cc1 | / | 1.9 | / | / | / | /
